Screening results as filed in PubChem BioAssay.
ARFGAP1 inhibitor = inhibitors of rat ARFGAP1; Q62848; Arfgap1-stimulated ARF1 GTP hydrolysis, GDP FP detection; inhibition, % at 16.5 µM; 360,000 tested, 0.26% active; AID 651572;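 active means inhibition above a per-plate limit, mean inhibition of low control wells plus 3 SD, cut at about 25% in these data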;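 further: 0% = DMSO wells with enzyme and 100% = wells lacking Arfgap1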
Target sequence (Q62848 1-136 limits assumed): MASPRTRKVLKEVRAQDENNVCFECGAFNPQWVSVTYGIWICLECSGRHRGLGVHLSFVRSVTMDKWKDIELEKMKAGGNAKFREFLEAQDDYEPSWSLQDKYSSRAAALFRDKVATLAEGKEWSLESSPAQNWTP
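Assay system: purified rat His6-Arfgap1 residues 1-136 (GAP domain); Reagent: human Δ17 ARF1 bound to GTP; Dosing: 16.5 µM single point, 1.26% DMSO; Times: GTP hydrolysis reaction 2 h at 25 °C; Signal: FP, GDP Alexa 633 tracer displaced from anti-GDP antibody, 620/688 nm; Measure: % inhibition from polarization.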
LEDGF integ inh = blocks HIV-1 LEDGF/p75-dependent DNA integration; TR-FRET IN-LEDGF/p75 DNA integration, Eu/Cy5; inhibition, % at 3.7 µM; 370,000 tested, 0.64% active;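 active means inhibition above the screen-wide mean plus 3 SD, cut at about 13% in these data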;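 further: signal is the Cy5 over europium emission ratio at 671 and 618 nm; 0% = plate median of compound wells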
MBD2 DNA inh = blocks human MBD2 binding to methylated DNA | TR-FRET, MBD2 binding to methylated oligonucleotide | inhibition, % at 4.4 µM | 370,000 tested, 0.31% active; in the data active means inhibition above about 13%
Target sequence (Q9UBB5 whole entry, looked up): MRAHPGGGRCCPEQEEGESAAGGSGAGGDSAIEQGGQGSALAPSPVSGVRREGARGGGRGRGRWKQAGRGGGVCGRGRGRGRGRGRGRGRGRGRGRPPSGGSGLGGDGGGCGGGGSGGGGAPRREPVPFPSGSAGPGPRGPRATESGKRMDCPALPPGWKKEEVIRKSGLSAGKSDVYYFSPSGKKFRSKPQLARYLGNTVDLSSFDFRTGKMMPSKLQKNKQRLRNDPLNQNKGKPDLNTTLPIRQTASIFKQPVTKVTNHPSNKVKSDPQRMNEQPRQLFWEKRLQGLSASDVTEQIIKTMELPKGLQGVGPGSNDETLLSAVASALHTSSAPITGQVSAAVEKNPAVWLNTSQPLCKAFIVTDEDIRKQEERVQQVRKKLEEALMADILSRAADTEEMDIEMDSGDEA
ASAP1 inh = inhibitors of human ASAP1 ArfGAP activity. Q9ULH1. 360,000 tested, 0.19% active. inhibition, % at 16.5 µM. AID 624377. ASAP1-stimulated ARF1 GTP hydrolysis, GDP FP detection; in the data active means inhibition above about 25%;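 further: 0% = vehicle with enzyme and substrate and 100% = no enzyme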
UHRF1 binding = blocks human UHRF1 binding to methylated DNA; Q96T88; UHRF1 binding to methylated oligo, TR-FRET; inhibition, % at 4.4 µM; 370,000 tested, 0.75% active; AID 687016; in the data active means inhibition above about 21%;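 further: UHRF1 SRA domain binding a hemimethylated CpG hairpin DNA probe; 0% = median of test compound wells and 100% = reference inhibitor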
TCR CD3 inh = blocks the human TCR-CD3 interaction; 360,000 tested, 0.37% active; AID 651800; TAMRA-labeled TCR probe fluorescence, biochemical; inhibition, % at 9.4 µM; in the data active means inhibition above about 19%;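 further: recombinant mutant TCR 2C K166C tagged with TAMRA read by polarization; 0% = receptor in buffer alone and 100% = receptor with positive control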
Active calls of the source: *; x = not tested or not shown. This is a sample that favours compounds with a hit; in the whole collection about 2% have one here.

SMILES | ARFGAP1 inhibitor | LEDGF integ inh | MBD2 DNA inh | ASAP1 inh | UHRF1 binding | TCR CD3 inh
C[C@H]1CN([C@@H](C)CO)C(=O)CCCn2nncc2CO[C@@H]1CN(C)Cc1ccccc1 | 2 | -1 | 5 | 2 | 35* | 5
CC(=O)c1cc2c(cc1C)CCCC2(C)C | 4 | -3 | -1 | -14 | -1 | -2
Cc1cccc(-c2cccc3c4c([nH]c23)[C@@H]2C[C@H](N(C)C(=O)c3ccccc3C)[C@H]([C@H](C)O)C(=O)N2CC4)c1 | x | 2 | -3 | x | -1 | x
CC(NC(=O)C1CCN(CCOc2ccc(Cl)cc2)CC1)c1cccc2ccccc12 (configuration not stated) | 8 | -4 | 0 | 1 | 25* | -8
Cc1ccc(C(=O)C(C)[n+]2cccc(C(N)=O)c2)cc1 (configuration not stated) | 6 | 3 | 1 | 15 | 1 | -4
CC(C)n1c(SCC(=O)NC2CCCCC2)nnc1-c1ccco1 | 3 | 4 | -5 | -10 | 43* | 2
CCCCC(=O)Nc1ccc(C(=O)NCC2COc3ccccc3O2)cc1 (configuration not stated) | x | 4 | 0 | x | -5 | x
O=C(c1nc2ccccn2c1CN1CCCC(O)C1)N1CCN(C2CCCCC2)CC1 (configuration not stated) | -13 | 1 | 2 | 12 | 1 | -1
COc1ccc(-c2nnc(SC)nc2-c2ccc(OC)c([N+](=O)[O-])c2)cc1[N+](=O)[O-] | -6 | -2 | 9 | -11 | 24* | 8
CCCNS(=O)(=O)c1ccc(OCC(=O)Nc2ccc3c(c2)OCCO3)cc1 | 6 | -2 | 5 | 9 | 24* | 2
CCCOc1cccc(C(=O)NCCCNC(=O)c2ccccn2)c1 | -7 | 1 | 0 | 7 | 48* | 0
COC(=O)[C@]12C[C@H](CC(=O)N3CCOCC3)C(=O)N(Cc3ccc(Cl)cc3Cl)C1=C[C@H](C1CCCC1)O[C@@H]2C | x | 5 | 3 | x | 5 | x
CC1(C)CC[C@]2(C(=O)O[C@@H]3OC(CO)[C@@H](O)[C@H](O)[C@H]3O)CC[C@]3(C)C(=CCC4[C@@]5(C)CC[C@H](O[C@@H]6OC(C(=O)O)[C@@H](O)[C@H](O)[C@H]6O)C(C)(C)C5CC[C@]43C)[C@@H]2C1 (some centres not stated) | -3 | 16* | 0 | -8 | 1 | 0
C=C(C)Cc1c(C)nc(-c2ccccc2)[nH]c1=O | -8 | 1 | 1 | -7 | 0 | -8
Cc1ccccc1C(=O)Nc1ccnn1C1CCN(Cc2cnn(C)c2)CC1 | -3 | -1 | 3 | -6 | -1 | -1
N=C1/C(=C/c2ccc(OCc3ccccc3F)cc2)C(=O)N=C2SC(CC(=O)N3CCOCC3)=NN12 | 8 | 0 | 13 | 1 | 23* | 0
CCc1cc(=O)oc2c3c(cc(OCC(=O)NCCCCCC(=O)O)c12)OC(C)(C)CC3 | 11 | 0 | 1 | 3 | 0 | 3
CCC(=O)OCOc1ccc(/C=C2/CCC(CN(C)C)C2=O)cc1 (configuration not stated) | 3 | 7 | 1 | -11 | -3 | 6
CCCOc1ccc(N2C(=O)CC(SCc3nc4ccccc4[nH]3)C2=O)cc1 (configuration not stated) | 1 | -2 | 5 | -1 | -2 | 6
CCOc1ccc(-n2c(C)cc(C(=O)NS(=O)(=O)c3ccc(C)cc3)c2C)cc1 | -5 | -2 | 2 | 1 | 52* | -3
O=C(OC12CCCN(C1)/C(=C/c1cccc(Cl)c1)C2)c1ccc(F)cc1 (configuration not stated) | x | 3 | 1 | x | 3 | x
CO[C@@]1(NC(=O)CSCC#N)C(=O)N2C(C(=O)O)=C(CSc3nnnn3C)CS[C@@H]21 | 1 | 10 | -4 | -3 | 44* | -3
Cc1cc(/C=C(/C#N)c2nc3ccccc3[nH]2)c(C)n1-c1cc(C(=O)O)cc(C(=O)O)c1 | 6 | 13 | 1 | -19 | 23* | 0
C=CCN(C(=O)[C@@H](CCCC)[C@@H](O)c1ccc(C(C)=O)cc1)c1ccccc1 | x | 0 | -1 | x | -4 | x
O=C(NCCCc1ccccc1)C1CCC(=O)N(Cc2ccc(Cl)cc2)C1 (configuration not stated) | 2 | -4 | 6 | 5 | 21* | -1
SMILES | ARFGAP1 inhibitor | LEDGF integ inh | MBD2 DNA inh | ASAP1 inh | UHRF1 binding | TCR CD3 inh
O=S1(=O)CCOC[C@H](c2ccccc2)N1Cc1cccc(Cl)c1 | 2 | -4 | 6 | 7 | 2 | -6
Clc1ccc(CN2CCN(c3ncc(Cc4ccccc4)cn3)CC2)c(Cl)c1 | -2 | 2 | -3 | 1 | 1 | -3
COc1cccc(NC(=O)Nc2c(-c3ccc(F)cc3)nc3ncccn23)c1 | x | -2 | 0 | x | 1 | x
O=C(CCl)N1CCN(CC(=O)N2CCCC2)CC1 | -7 | 8 | -4 | 7 | 21* | -2
O=c1c2cnn(-c3ccccc3)c2ncn1CCc1ccccc1 | 9 | 1 | 2 | -2 | 47* | -3
COc1cc(/C=N/NC(=O)CCc2ccccc2)ccc1O | 1 | -2 | 2 | -15 | -5 | 3
COC(=O)c1ccc2nc(-c3ccc(OC)c(OC)c3)c(Cc3ccccc3OC)n2c1 | 2 | -4 | 8 | 1 | 23* | 0
O=C(CSc1nnc(-c2cccnc2)n1C1CCCCC1)N1CCCC1 | x | 0 | -2 | x | 1 | x
Cc1ccc(NC(=O)COC(=O)c2ccc3ncsc3c2)c(C)c1 | 1 | -1 | 0 | 2 | 22* | -7
O=C(NCCN1C(=O)S/C(=C/c2cccnc2)C1=O)c1ccc(S(=O)(=O)N2CCCC2)cc1 | 12 | 5 | -5 | 11 | -2 | -2
CCOc1ccc(NC(=S)C(C#N)=C2N(C)c3ccccc3N2C)cc1 | 0 | -6 | 1 | 9 | 22* | -4
COc1ccc(OC)c(S(=O)(=O)NC(N)=NCCc2ccccc2)c1 | 4 | 2 | 1 | 15 | 2 | 4
CCOC(=O)c1sc2nc(C)nc(NCc3ccccc3OC)c2c1C | 8 | 4 | 2 | 4 | 5 | -6
O=C1CCCc2ccccc2N1Cc1ccc(Cl)cc1Cl | -8 | -3 | -1 | 5 | -3 | -1
O=C(O)CSc1nnc(-c2ccccc2O)n1Cc1ccccc1 | 10 | 4 | 5 | 2 | 7 | -2
COC(=O)[C@]12C[C@H](CC(=O)NCCC(C)C)C(=O)N(Cc3ccccc3)C1=C[C@H](C(C)C)O[C@@H]2C1CC1 | 14 | -2 | 4 | 3 | -1 | 9
CCCc1cc2c(OC(=O)CC)c(-c3ccc(C(=O)OCC)o3)c(=O)oc2cc1OC | -17 | 3 | 10 | -1 | 24* | -9
O=C(Nc1ccc(F)cc1)C1COc2ccccc2O1 (configuration not stated) | 4 | 4 | 2 | -14 | -2 | -1
C/C(=N\Nc1ccc(C(F)(F)F)cn1)c1ccncc1 | -4 | 5 | 10 | 6 | 22* | 1
CN1CCN(C2CN(Cc3cn(Cc4ccc(C(F)(F)F)cc4)nn3)S(=O)(=O)C2)CC1 (configuration not stated) | 6 | 2 | 4 | -7 | 25* | -2
